# In the library only some 2.4% were active in any assay of this set; here they are far more common.
# HNF4A DNA FP: change in binding of human HNF4A to DNA, primary screen, biochemical, fluorescence polarization, FITC-DNA; Hepatocyte nuclear factor 4-alpha (Homo sapiens), P41235; hit rate 0.3% among 360,000; 1 h; activity change, % at 10 µM; in the data active means activity change above about 30%, passing the limit was not always enough
# CSN inh: inhibitors of CSN-mediated cullin deneddylation, primary screen, biochemical, fluorescence polarization, uHTS | AID 651999, 2013 | Purified CSN, SCF-Nedd8-OG deneddylation | hit rate 0.38% among 360,000 | inhibition, % at 12.5 µM | COP9 signalosome complex subunit 5 (Homo sapiens), Q92905;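 active means pattern-corrected inhibition above about 35%, with an unprinted fluorescence ratio check between 0.5 and 1.5, limit read from the data, passing the limit was not always enough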;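 further: 0% = enzyme with substrate and 100% = substrate without enzyme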
# Target sequence (Q92905 whole entry, looked up, one chain of several): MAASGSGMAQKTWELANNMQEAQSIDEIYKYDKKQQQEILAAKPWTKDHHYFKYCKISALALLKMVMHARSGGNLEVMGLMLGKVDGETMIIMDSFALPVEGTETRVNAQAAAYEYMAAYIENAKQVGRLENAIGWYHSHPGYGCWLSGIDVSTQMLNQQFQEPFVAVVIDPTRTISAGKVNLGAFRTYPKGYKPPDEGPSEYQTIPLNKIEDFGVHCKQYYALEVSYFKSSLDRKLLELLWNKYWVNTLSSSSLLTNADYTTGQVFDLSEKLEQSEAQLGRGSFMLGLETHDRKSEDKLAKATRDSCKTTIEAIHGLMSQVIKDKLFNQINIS
#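 Assay system: purified human Csn5 enzyme expressed in HEK293T cells; Input: 0.24 nM Csn5 enzyme, final concentration; Reagent: 10 nM SCFSkp2-Nedd8OG; Compound dosing: 12.5 µM single point; Times: reaction 90 min, room temperature; Technique: fluorescence polarization readout.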
# Rpn11 block: Rpn11 (PSMD14) deubiquitinase inhibitors, primary screen, biochemical, fluorescence polarization, uHTS; 26S proteasome non-ATPase regulatory subunit 14 (Homo sapiens), O00487; human 26S proteasome, Ub4-pepOG fluorescence polarization; 20S core pre-blocked with epoxomicin; inhibition, % at 20 µM; hit rate 0.59% among 360,000;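 active means inhibition at 20 µM, scaled to each plate's controls, above about 33%, limit read from the data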
# Target sequence (O00487 whole entry, looked up): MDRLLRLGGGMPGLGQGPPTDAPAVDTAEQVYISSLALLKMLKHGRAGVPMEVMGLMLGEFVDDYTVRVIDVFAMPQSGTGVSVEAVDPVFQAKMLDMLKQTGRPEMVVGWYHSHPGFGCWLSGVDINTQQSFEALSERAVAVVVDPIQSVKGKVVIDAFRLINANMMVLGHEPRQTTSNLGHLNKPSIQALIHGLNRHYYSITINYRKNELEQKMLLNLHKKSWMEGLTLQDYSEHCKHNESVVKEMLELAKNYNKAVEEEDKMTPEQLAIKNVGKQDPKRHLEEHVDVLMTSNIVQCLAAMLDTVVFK
# TbMetRS inhib: T. brucei MetRS inhibitors, primary screen, biochemical, luminescence. methionyl-tRNA synthetase (Trypanosoma brucei brucei). purified T. brucei MetRS, ATP depletion, Kinase-Glo luminescence. inhibition, % at 11.9 µM. hit rate 0.4% among 360,000;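 active means inhibition above a per-plate cutoff of the control wells' mean inhibition plus 3 SD, cut at about 5.5% in these data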;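 further: 0% = DMSO wells median and 100% = median of wells with control inhibitor compound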
#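 Material: T. brucei methionyl-tRNA synthetase, purified; reagent: substrates ATP, L-methionine and bulk Escherichia coli tRNA; dosing: 11.9 µM single point; timing: 15 min plus 2 h at 25 °C; detection: luminescence of leftover ATP; evaluation: % inhibition; control set: DMSO-only wells as low control; replicates: singlicate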
# PREPL inh: PREPL enzyme inhibitors, primary screen, biochemical, fluorescence polarization. inhibition, % at 5.96 µM. hit rate 0.68% among 320,000. Prolyl endopeptidase-like (Homo sapiens), Q4J6C6. AID 2751, 2010. recombinant PREPL, fluorescence polarization activity-based probe;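 further: 0% = enzyme with DMSO and 100% = wells lacking enzyme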
# Neddyl block: inhibitors of cullin neddylation, primary screen, biochemical, TR-FRET, uHTS, NAE and Ubc12; inhibition, % at 25 µM; NEDD8-conjugating enzyme Ubc12 (Homo sapiens) + NEDD8-activating enzyme E1 regulatory …; AID 651699, 2012; hit rate 0.58% among 360,000; in the data active means inhibition above about 36%
# PREPL confirm: human PREPL enzyme inhibitors, confirmation, biochemical, fluorescence polarization; shares compounds with PREPL inh; hit rate 67% among 2,000; inhibition, % at 5.96 µM; recombinant PREPL, fluorescence polarization activity probe;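 further: 0% = protein with DMSO and 100% = wells lacking protein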
# Numbers without * were called inactive; / = no result shown; ! = not active in a repeat. Unless noted, no stated cut-off is given here; in the data, active means inhibition above about 43%; inactive means the rest.
SMILES,HNF4A DNA FP,CSN inh,Rpn11 block,TbMetRS inhib,PREPL inh,Neddyl block,PREPL confirm
Cc1ccc(Nc2nc(-c3sc(C)nc3C)cs2)cc1,-4.3,-1.7,6.0,-1.0,46.4*,-7.8,31.7
CC(C)C(NC(=O)c1ccccc1F)C(=O)NCCCn1ccnc1 (centres undefined),-1.9,1.0,-4.5,-0.3,21.8,-0.7,/
N=c1n(CCN2CCCCC2)c2ccccc2n1CC(O)c1cccc(Br)c1 (centres undefined),-1.1,-0.8,7.5,-0.6,41.0,-6.4,/
O=C1N[C@@H](Cc2c[nH]c3ccccc23)COC(=O)[C@@H](Cc2ccc(F)cc2)C/C=C\C[C@H]1CC(=O)N(CCO)Cc1ccccc1,-1.2,1.2,5.8,-0.4,61.5*,-12.1,53.0*
CC1(C)C(=O)Nc2ccccc2N1C(=O)COC(=O)Cc1ccc(Cl)c(Cl)c1,-5.2,0.0,-0.8,-0.3,46.7*,-14.4,38.4
COc1ccc(C(CNC(=O)c2nn(-c3ccccc3)c(=O)c3ccccc23)N2CCOCC2)cc1 (centres undefined),6.3,4.5,-2.6,-0.6,/,-3.3,/
c1cc2c(cc1CNc1ccc(N3CCOCC3)cc1)OCO2,0.7,-2.6,-4.0,-0.2,57.5*,-6.5,34.4
CCc1nc2nc(C)c(NS(=O)(=O)c3ccc(C4CCCCC4)cc3)c(=O)n2[nH]1,1.8,0.2,4.5,-0.2,16.5,2.3,/
O=C1c2ccccc2-c2onc3ccc(NCc4ccco4)c1c23,-42.5,-82.4,-147.2,-1.4,82.2*,-160.8,105.8*
CC(C)(C)[C@@H]1COC(=O)[C@@H](Cc2ccc(F)cc2)C/C=C\C[C@H](CC(=O)N(CCO)Cc2ccccc2)C(=O)N1,-0.9,2.0,-2.4,-0.1,56.4*,-21.6,46.5*
COc1ccc(N2CCN(CCC(O)c3ccc4ccccc4c3)CC2)cc1 (centres undefined),-0.3,4.6,-14.3,-2.4,70.5*,5.8,68.1*
CC(C)n1cnc2c(N(C)c3ccccc3)nc(N(CCN(C)C)Cc3ccccc3)nc21,7.5,1.9,-7.4,-0.3,52.0*,16.3,47.6*
COc1ccc(O)c(/C=N/Nc2nc(Nc3ccccc3)nc(-n3nc(C)cc3C)n2)c1,-1.1,-1.9,5.2,-0.5,43.7*,1.0,39.4
COc1ccc(N2CCN(C(=O)COCC(=O)O)CC2)cc1,3.1,-0.3,-2.2,-0.3,12.8,-3.0,/
O=C(Nc1ccn(CC(=O)N2CCN(c3ccccn3)CC2)c(=O)n1)OCc1ccccc1,-1.9,-0.8,0.2,-0.1,1.8,-6.7,/
O=C(NCc1cccnc1)c1ccccc1NS(=O)(=O)c1ccc(Br)cc1,-2.8,-4.4,-5.9,-0.5,12.0,14.1,/
O=C(C(=O)N1CCN(c2ccccc2)CC1)c1ccncc1,5.6,1.9,/,0.3,/,-12.6,/
Cc1nc(SCC(=O)NCC2CCCO2)[nH]c(=O)c1C (centres undefined),-5.7,3.5,-3.6,-0.2,-6.3,-2.6,/
COc1cccc(-c2cnc3c(NC(C)=O)cc(-c4ccccc4OC)cn23)c1,0.6,5.0,5.4,-0.1,/,25.7,/
CC(=O)N1CCN(c2ccc(NCc3cccc(C)c3)cc2)CC1,-3.9,-2.5,-0.9,-0.3,59.2*,-8.8,34.4
COC(=O)[C@@]1(Cc2ccc(F)cc2)[C@H]2c3cc(C(=O)N4CCCC4)n(C)c3C[C@H]2CN1C(=O)c1ccccc1,-2.1,-1.1,/,-1.5,/,-2.5,/
CCOc1ccc2noc3c2c1C(=O)c1ccccc1-3,-89.1,-72.0,-212.0,-0.4,23.4,-73.3,/
CCOC(=O)c1ccc[n+](C(C)C(=O)c2ccc(-c3ccccc3)cc2)c1 (centres undefined),-2.5,-19.2,6.6,-1.3,61.5*,-15.7,48.5*
NNC(=O)CSc1cccc2cccnc12,-3.7,-5.6,0.1,0.3,8.0,9.9,/
CCn1c(SCc2nc3ccccc3c(=O)[nH]2)nc2ccccc2c1=O,-2.2,-1.4,-1.0,-0.3,2.1,-2.6,/
SMILES,HNF4A DNA FP,CSN inh,Rpn11 block,TbMetRS inhib,PREPL inh,Neddyl block,PREPL confirm
COc1ccc(CCNC(=O)c2cc([C@@H](NC(=O)OC(C)(C)C)C(C)C)sc2N)cc1OC,6.2,2.0,/,-0.3,/,-4.8,/
CC[C@@H](C)[C@@H]1CN([C@@H](CN2CCC[C@H]2CN2C(N)=NC[C@H]2CC(C)C)C(C)C)C(=N)N1CCc1ccc(Cl)c(Cl)c1,3.0,7.1,-11.3,-1.0,47.0*,-19.7,48.3*
Cc1cc(C(=O)COc2ccccc2C(N)=O)c(C)n1C,-1.7,-7.7,7.2,-0.6,-2.5,2.8,/
O=C(C[C@H]1C/C=C\C[C@@H](Cc2ccc(F)cc2)C(=O)OC[C@@H](Cc2c[nH]c3ccccc23)NC1=O)NCCO,-6.5,1.3,-3.4,-0.1,45.3*,-8.4,35.3
Cc1ccc(C)c(-c2nn(-c3cc(N4CCN(CCO)CC4)ccc3[N+](=O)[O-])c(=O)c3ccccc23)c1,-2.3,1.6,0.8,-1.1,62.3*,-40.6,56.8*
COc1ccc(NC(=O)c2ccco2)c(NC(=O)c2ccc([N+](=O)[O-])cc2)c1,-4.6,-5.0,-4.9,-0.2,9.9,-23.1,/
CCN(C(=O)COC(=O)c1ccc(O)cc1O)c1c(N)n(Cc2ccccc2)c(=O)[nH]c1=O,0.6,-5.3,2.7,-0.4,-5.3,10.8,/
Cc1cccnc1NC(=O)CCc1c[nH]c2ccccc12,0.3,0.2,7.3,-0.8,46.1*,-5.6,41.8
COc1ccc(-c2ccc(/C=N/NC(=O)Cc3nnc(N)s3)o2)cc1Cl,10.6,8.5,20.9,0.3,16.0,30.5,/
COc1ccc(Cn2c(SCc3ccccc3C)nc3cc(OC)c(OC)cc3c2=N)cc1,4.5,2.3,9.0,-1.1,61.8*,-43.1,58.7*
O=C1OC[C@@H]2CCCN2C(=O)[C@@H](CC(=O)N(CCO)Cc2ccccc2)C/C=C\CC[C@H]1Cc1ccc(F)cc1,2.0,-1.1,-8.9,-0.4,43.8*,-16.0,30.4
CS(=O)(=O)Oc1ccc2c(c1)O/C(=C\c1cccnc1)C2=O,-1.9,-2.0,-2.8,-0.2,9.6,-17.2,/
COC(=O)C=C1CCC2C3CCC4=CC(=O)CCC4(C)C3C(=O)CC12C (centres undefined),0.4,0.0,0.7,-0.2,/,3.8,/
COC(=O)CCC(=O)OC1(C)C(=O)C2=CN(C(CO)CO)C(c3ccc(OC)cc3)=CC2=C(Br)C1=O (centres undefined),/,/,/,/,58.4*,/,40.1
O=C(N/N=C/c1cc(Cl)c(O)c(Cl)c1)c1cc2c(ccc3ccccc32)o1,2.6,1.8,21.0,-0.1,59.0*,/,68.5*
COc1ccc(Nc2nc(-c3sc(N)nc3C)cs2)cc1,6.2,1.9,25.3,0.0,49.9*,-4.0,25.8

# Screening data from PubChem BioAssay.
